Compound activity deposited in PubChem BioAssay by Broad Institute.
PglD inh: blocks C. jejuni PglD acetyltransferase activity | purified PglD enzyme, DTNB colorimetric CoA detection | inhibition, % at 12.5 µM | 360,000 tested, 0.098% active | AID 602405; in the data active = inhibition above about 16%, passing the limit was not always enough
Cneo AK release: causes C. neoformans cell lysis; adenylate kinase release luminescence, 4 h; normalised: neutral wells 0, clomiphene wells 100; lysis activity, % at 15 µM; 360,000 tested, 0.2% active;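 active = mean lysis activity across replicates of at least 80%, whatever share of replicates individually reach that level; inactive = mean lysis activity below 80%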
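Schedule: static 4 h at 37 °C with compound, 1 h detection; system: C. neoformans cells; benchmarks: Clomiphene as positive control; buffer or medium: fresh YPD medium; measure: luminescence rise reflecting yeast cell lysis; measured by: luminescent adenylate kinase detection reagent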
Vif imaging: HIV Vif inhibition; HEK293T cells, Vif self-association by quenched fluorescence, imaging, 24 h; inhibition, % at 7.49 µM; 340,000 tested, 0.35% active; AID 602346; in the data active = inhibition above about 50%, passing the limit was not always enough
FGF22 binding: shifts melting point of recombinant human FGF22; Q9HCT0; recombinant FGF22 thermal shift, SYPRO orange fluorescence; percent of sucrose octasulfate shift, DMSO zero; activity (Tm shift, normalised), % at 9.99 µM; 340,000 tested, 1.5% active; AID 651658;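 active = mean Tm shift, scaled 0 neutral to 100 positive control, at about 1.3% or above, every replicate too, limit read from the data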
Target sequence (Q9HCT0 whole entry, looked up): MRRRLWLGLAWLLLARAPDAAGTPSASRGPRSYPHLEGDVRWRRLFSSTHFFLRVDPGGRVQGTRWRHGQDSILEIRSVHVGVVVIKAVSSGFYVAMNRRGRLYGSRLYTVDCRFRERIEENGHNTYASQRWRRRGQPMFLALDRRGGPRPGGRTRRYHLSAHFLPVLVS
Ecoli rRNA inh: inhibitors of bacterial rRNA selective over humanized ribosomes | E. coli WT GFP vs humanized-ribosome RFP mutants, fluorescence, 24 h; hits give low values; DMSO median 0, no signal -100 | GFP signal change (wild-type ribosome), % (no concentration beside the values) | 350,000 tested, 1.6% active | AID 720706;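 active = significant combined selectivity score with lowered wild-type GFP, culture density cut under 30%, mutant RFP and density less affected; inactive = any of these conditions unmet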
PGC1a acetyl inh: modulators of PGC1a acetylation | 350,000 tested, 0.17% active | inhibition, % at 15.6 µM | U2OS PGC1a acetylation, AlphaScreen anti-acetyl-lysine; with virally co-expressed GCN5 acetyltransferase | AID 651687;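 active = every replicate shows inhibition of at least 40%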;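 note: 0% = neutral control wells and 100% = positive control wells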
Active calls of the source: *; x = no result shown. A selection: hits, their analogues and other compounds. The true share with any hit is near 2.9%.

SMILES | PglD inh | Cneo AK release | Vif imaging | FGF22 binding | Ecoli rRNA inh | PGC1a acetyl inh
COc1cc2nc3n(c(=O)c2cc1OC)-c1cc2ccccc2cc1C(=O)NC3CC(C)C (stereo not drawn) | -1.5 | 0.6 | -1.7 | 43.4* | x | x
O=C(/C=C/[C@H]1O[C@@H](n2cnc3c(NC(=O)c4ccccc4)ncnc32)[C@H](O)[C@@H]1O)NCc1cccc2ccccc12 | 4.2 | -2.4 | x | 0.1 | -29.1* | 4.0
O=C(CCCc1ccccc1)Nc1cccc([N+](=O)[O-])c1 | 5.9 | -7.2 | 7.7 | 0.9 | 4.4 | -1.2
CC(NC(=S)Nc1ccc([N+](=O)[O-])cc1)c1ccncc1 (stereo not drawn) | x | x | -10.6 | 0.0 | -27.3* | -7.3
CO[C@H]1CN(C)C(=O)c2cc(NC(=O)NC3CCCC3)ccc2OC[C@H](C)NC[C@@H]1C | x | x | x | x | 3.4 | x
COc1ccc2nc(C)cc(NCc3ccc(F)cc3)c2c1 | 0.5 | 0.7 | 90.8* | 0.0 | 18.3 | -6.0
Cc1ccc(NC(=O)C2C(c3ccccc3)C2(Cl)Cl)c(C)c1 (stereo not drawn) | 0.3 | 2.0 | -6.2 | x | x | 70.6*
O=C(c1cc(S(=O)(=O)N2CCOCC2)c(Cl)cc1Cl)N1CCN(S(=O)(=O)c2cccc(F)c2)CC1 | -0.3 | 3.1 | -3.9 | 42.9* | 3.4 | -15.0
CC(=O)N1[C@H](CO)[C@H](c2ccc(-c3ccccc3)cc2)[C@@H]1CNC(=O)C1CC1 | 0.0 | 104.7* | x | x | 1.5 | 3.7
COC(=O)C[C@H]1CC[C@H]2[C@H](COc3ccc(NC(=O)c4cccc(OC)c4)cc3C(=O)N2C)O1 | -2.2 | 31.6 | x | -0.3 | -4.1 | -6.0
CN(C)/C=C/c1oc2ccc(O)cc2c1[N+](=O)[O-] | x | x | 1.0 | -0.1 | -29.8* | 1.1
Cc1nc(NCC2CCCO2)c2nnn(Cc3ccccc3)c2n1 (stereo not drawn) | x | x | x | 0.2 | -17.5* | 10.7
CC(=O)c1ccc(NC(=O)Nc2ccc(Br)cc2C)cc1 | x | x | 0.2 | -0.2 | -18.6* | 7.2
CCN(CC)c1ccc(CC(=O)NC(C)Cc2ccccc2)cc1 (stereo not drawn) | -5.8 | 0.7 | 101.4* | x | x | -4.6
Cc1ccccc1-c1cnc2c(c1)C(=O)N([C@@H](C)CO)C[C@H](C)[C@H](CN(C)C(=O)c1ccc(F)cc1)O2 | 4.7 | -2.6 | x | 0.0 | 0.1 | 1.8
Cc1onc(-c2ccccc2)c1C(=O)NC(=S)NNC(=O)c1ccncc1 | -4.3 | 1.5 | -2.8 | -0.1 | -36.5* | -25.0
CCC(=O)N(C)C[C@H]1Oc2cc(C3=CCCCC3)ccc2S(=O)(=O)N([C@H](C)CO)C[C@@H]1C | x | x | x | x | -5.1 | 3.5
CCOC(=O)c1c(NC(=O)CC2SC(N)=NC2=O)sc2c1CCC(C)C2 (stereo not drawn) | 2.1 | -1.7 | 3.6 | x | x | -12.2
COCc1cc(C)nc(SCC[N+](C)(C)CC(=O)Nc2ccccc2)c1C#N | 8.8 | -2.9 | 9.7 | 40.9 | 3.5 | -3.4
CC(=O)N(C)C[C@H]1Oc2ncc(/C=C/c3ccccc3)cc2C(=O)N([C@H](C)CO)C[C@@H]1C | 0.9 | 2.0 | x | -0.1 | 1.0 | -3.9
Cc1c(C(=O)NCCSCc2cccc(C(F)(F)F)c2)cnn1-c1ccc(F)cc1 | 0.6 | 5.9 | -1.2 | 0.1 | -36.6* | 5.6
O=c1c2ccccc2c(C=NC2CCS(=O)(=O)C2)c(O)n1-c1ccccc1 (stereo not drawn) | -8.3 | 0.9 | 2.2 | x | x | 2.6
C[C@@H]1CCCCO[C@H](CN(C)S(=O)(=O)c2cn(C)cn2)[C@@H](C)CN([C@H](C)CO)C(=O)c2cc(NC(=O)Nc3ccc(C(F)(F)F)cc3)ccc2O1 | -1.0 | 2.0 | x | -0.2 | -2.4 | 9.5
O=C(COC(=O)COc1cccc2ccccc12)NCC(F)(F)F | x | x | 0.2 | 43.2* | -3.4 | x
COc1cc2cc(CCCOC(=O)c3ccc(Br)cc3)oc(=O)c2cc1OC | -3.6 | -0.2 | x | -0.1 | -24.7 | x
SMILES | PglD inh | Cneo AK release | Vif imaging | FGF22 binding | Ecoli rRNA inh | PGC1a acetyl inh
C[C@H]1[C@@H]2C[C@@]3(O[C@H](c4ccccn4)N=C3C[C@@H]1c1ccccc1)N(Cc1ccncc1)C2=O | x | x | x | 48.5* | 15.4 | x
CC(C)(C)c1ccc(C(=O)c2cn[nH]c2-c2ccccc2O)cc1 | -4.9 | -5.5 | -4.4 | -0.1 | -22.0* | -3.9
Cc1ccccc1S(=O)(=O)N1C[C@H](O)COC[C@H]2O[C@H](CC(=O)N3CCN(C)CC3)CC[C@@H]21 | 2.0 | -3.3 | x | 0.0 | -1.6 | -8.1
NC(=O)COc1ccc(Nc2nnc(-c3ccc(O)cc3)c3ccccc23)cc1 | 1.7 | 0.9 | -14.2 | 0.2 | -25.2* | -10.0
CCC(=O)Nc1sc2c(c1C#N)CC(C)(C)NC2(C)C | -0.2 | 2.4 | 13.2 | x | x | -8.5
CC(=O)CC1c2cc(F)ccc2C=C(c2ccsc2)N1c1ccc(C#Cc2cncn2C)cc1 (stereo not drawn) | x | x | x | 1.8* | 2.4 | x
NS(=O)(=O)c1ccc(NC(=O)COC(=O)/C(=C/c2cccs2)c2cccs2)cc1 | -0.2 | 0.5 | -2.2 | 0.0 | -18.4* | 8.0
COc1ccc(-n2cc(CNCCc3nc(C)cc(C)n3)c(-c3ccccc3Cl)n2)cc1 | -1.8 | 93.7* | 3.0 | 0.0 | -13.6 | 5.3
CCc1ccc(/C=C2/SC(=S)N(CCC(=O)NCCCN3CCOCC3)C2=O)cc1 | -9.5 | 1.7 | 18.1 | 0.3 | -1.7 | x
COc1ccccc1-c1nc(C#N)c(NCCCn2ccnc2)o1 | x | x | -1.9 | -0.1 | -5.6 | x
COc1ccc(C2=NS(=O)(=O)N(C)C(C(=O)NC(C)c3ccccc3)=C2)cc1OC (stereo not drawn) | -0.3 | -0.1 | 7.1 | -0.2 | -14.3 | -1.0
Cc1cc2nc(C3CCN(C(=S)NCC(C)C)CC3)[nH]c2cc1C | x | x | 4.8 | 1.9* | -15.2 | x
C[C@H]1[C@@H]2C[C@@]3(O[C@H](c4ccc(C(F)(F)F)cc4)N=C3C[C@@H]1c1ccccc1)N(Cc1ccncc1)C2=O | x | x | x | 42.1 | 1.2 | x
CN(C)CCCN(C(=O)c1ccc(S(=O)(=O)N2CCc3ccccc32)cc1)c1nc2c(Cl)cccc2s1 | 1.2 | 5.1 | 3.5 | -0.1 | -39.9* | -18.0
O=C(COC(=O)c1cccc(S(=O)(=O)N2CCc3ccccc32)c1)NCc1ccco1 | x | x | -1.0 | 43.9* | -10.3 | 1.6
COc1ccc2c3c(n(C)c2c1)[C@@H](CO)N(Cc1ccncc1)CC31CN(C(=O)Cc2ccncc2)C1 | x | x | x | 0.1 | -1.6 | 0.0
CCN(CC(=O)Nc1c(F)cccc1F)C(=O)CCc1ccc(OC)cc1 | x | x | -5.2 | 43.6* | 2.4 | x
Nc1nc2ccccc2n1C(=O)c1ccccc1 | x | x | -8.9 | 43.0* | -15.1 | x
Nc1nc(N)nc(-c2cccc(Br)c2)n1 | x | x | -1.9 | -0.1 | -5.8 | -0.9
